Assay [1] addresses T1, Phosphatidylinositol 4,5-bisphosphate 3-kinase catalytic subunit delta isoform (Homo sapiens, UniProt O00329).
T1 sequence (O00329 whole entry): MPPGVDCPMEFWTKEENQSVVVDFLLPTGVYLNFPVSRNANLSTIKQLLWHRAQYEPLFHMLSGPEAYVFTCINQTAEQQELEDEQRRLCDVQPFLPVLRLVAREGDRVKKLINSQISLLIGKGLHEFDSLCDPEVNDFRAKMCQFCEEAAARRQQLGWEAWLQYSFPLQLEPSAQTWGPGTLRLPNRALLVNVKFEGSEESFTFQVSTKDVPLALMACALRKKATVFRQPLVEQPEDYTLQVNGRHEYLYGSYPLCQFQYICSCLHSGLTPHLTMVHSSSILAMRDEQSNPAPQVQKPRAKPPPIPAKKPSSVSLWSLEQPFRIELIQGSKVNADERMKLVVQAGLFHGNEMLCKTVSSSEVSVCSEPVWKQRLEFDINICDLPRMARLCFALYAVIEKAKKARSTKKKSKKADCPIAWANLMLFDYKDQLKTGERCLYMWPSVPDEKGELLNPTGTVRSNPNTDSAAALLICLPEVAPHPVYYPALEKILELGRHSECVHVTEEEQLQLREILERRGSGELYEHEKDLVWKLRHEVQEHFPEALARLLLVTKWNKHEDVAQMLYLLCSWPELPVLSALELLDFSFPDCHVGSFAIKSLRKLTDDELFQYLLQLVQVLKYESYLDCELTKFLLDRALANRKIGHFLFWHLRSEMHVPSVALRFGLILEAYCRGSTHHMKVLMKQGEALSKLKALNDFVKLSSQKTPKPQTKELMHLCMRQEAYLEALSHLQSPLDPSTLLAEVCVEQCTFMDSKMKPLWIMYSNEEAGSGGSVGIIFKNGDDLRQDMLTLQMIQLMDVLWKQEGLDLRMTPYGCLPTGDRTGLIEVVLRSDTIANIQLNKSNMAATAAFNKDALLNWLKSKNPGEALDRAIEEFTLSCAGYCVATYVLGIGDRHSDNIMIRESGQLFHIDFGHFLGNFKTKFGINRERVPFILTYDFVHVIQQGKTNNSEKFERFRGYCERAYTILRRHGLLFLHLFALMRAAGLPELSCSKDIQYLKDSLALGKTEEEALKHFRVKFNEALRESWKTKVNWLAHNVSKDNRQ
Kind of assay: Inhibition of PI3Kdelta (unknown origin) using diC8 PIP2 as substrate after 120 mins by ADP-glo assay. The method, boiled down: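 Delta isoform reacted 120 min in glycine-NaOH pH 8.5 buffer (50 mM KCl, 2.5 mM MgCl2, 1 mM DTT, 0.05% CHAPS) with 0.01 mM ATP and 0.05 mM diC8 PIP2; ADP formed detected by ADP-Glo (40 min) plus detection buffer (40 min) luminescence. Dundee profiling centre.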
In general terms: ADP-Glo first removes unused ATP, then detects ADP through luciferase.

The target of assay [2] is Phosphatidylinositol 4,5-bisphosphate 3-kinase catalytic subunit beta isoform (Homo sapiens, UniProt P42338). Kind of assay: Inhibition of PI3Kbeta (unknown origin) using diC8 PIP2 as substrate after 60 mins by ADP-glo assay.
The target in assay [3] is Phosphatidylinositol 4,5-bisphosphate 3-kinase catalytic subunit alpha isoform (Homo sapiens, UniProt P42336). Kind of assay: Inhibition of PI3Kalpha (unknown origin) using diC8 PIP2 as substrate after 80 mins by ADP-glo assay.

A value given as a limit tells only on which side of the number the result lay.

Our source for the IC50 values is BindingDB's records for doi:10.1016/j.ejmech.2016.07.006 (Csir-Indian Institute of Integrative Medicine, 2016).

Chain of Phosphatidylinositol 4,5-bisphosphate 3-kinase catalytic subunit beta isoform (P42338 whole entry, canonical isoform): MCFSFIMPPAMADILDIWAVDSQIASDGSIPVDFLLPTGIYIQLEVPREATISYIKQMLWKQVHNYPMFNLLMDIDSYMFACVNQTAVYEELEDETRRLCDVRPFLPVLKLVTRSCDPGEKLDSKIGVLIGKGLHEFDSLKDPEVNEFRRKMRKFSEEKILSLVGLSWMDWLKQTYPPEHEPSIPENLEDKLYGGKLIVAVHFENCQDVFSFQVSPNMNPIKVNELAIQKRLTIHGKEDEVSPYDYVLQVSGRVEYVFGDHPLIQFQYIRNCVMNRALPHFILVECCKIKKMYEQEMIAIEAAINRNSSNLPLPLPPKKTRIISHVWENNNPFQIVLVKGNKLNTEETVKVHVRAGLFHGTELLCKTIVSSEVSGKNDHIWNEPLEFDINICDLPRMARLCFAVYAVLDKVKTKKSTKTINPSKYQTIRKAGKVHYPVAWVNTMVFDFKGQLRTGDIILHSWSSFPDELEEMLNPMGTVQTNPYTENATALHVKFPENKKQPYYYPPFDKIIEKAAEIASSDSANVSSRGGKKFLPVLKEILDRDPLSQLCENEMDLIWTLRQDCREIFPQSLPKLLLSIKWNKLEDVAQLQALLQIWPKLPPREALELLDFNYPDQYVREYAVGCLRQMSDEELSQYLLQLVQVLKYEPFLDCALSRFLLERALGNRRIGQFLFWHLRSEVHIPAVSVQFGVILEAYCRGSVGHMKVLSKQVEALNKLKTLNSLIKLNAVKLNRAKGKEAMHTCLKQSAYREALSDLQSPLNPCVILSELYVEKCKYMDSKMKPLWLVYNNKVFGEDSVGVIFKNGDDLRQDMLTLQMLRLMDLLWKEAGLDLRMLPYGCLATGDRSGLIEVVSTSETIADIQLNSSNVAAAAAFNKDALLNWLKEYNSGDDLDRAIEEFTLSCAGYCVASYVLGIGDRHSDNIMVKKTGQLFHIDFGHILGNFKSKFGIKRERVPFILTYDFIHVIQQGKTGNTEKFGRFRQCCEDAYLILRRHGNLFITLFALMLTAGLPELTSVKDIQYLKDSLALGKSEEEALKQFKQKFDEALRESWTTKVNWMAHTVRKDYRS
Chain of Phosphatidylinositol 4,5-bisphosphate 3-kinase catalytic subunit alpha isoform (P42336 whole entry, canonical isoform): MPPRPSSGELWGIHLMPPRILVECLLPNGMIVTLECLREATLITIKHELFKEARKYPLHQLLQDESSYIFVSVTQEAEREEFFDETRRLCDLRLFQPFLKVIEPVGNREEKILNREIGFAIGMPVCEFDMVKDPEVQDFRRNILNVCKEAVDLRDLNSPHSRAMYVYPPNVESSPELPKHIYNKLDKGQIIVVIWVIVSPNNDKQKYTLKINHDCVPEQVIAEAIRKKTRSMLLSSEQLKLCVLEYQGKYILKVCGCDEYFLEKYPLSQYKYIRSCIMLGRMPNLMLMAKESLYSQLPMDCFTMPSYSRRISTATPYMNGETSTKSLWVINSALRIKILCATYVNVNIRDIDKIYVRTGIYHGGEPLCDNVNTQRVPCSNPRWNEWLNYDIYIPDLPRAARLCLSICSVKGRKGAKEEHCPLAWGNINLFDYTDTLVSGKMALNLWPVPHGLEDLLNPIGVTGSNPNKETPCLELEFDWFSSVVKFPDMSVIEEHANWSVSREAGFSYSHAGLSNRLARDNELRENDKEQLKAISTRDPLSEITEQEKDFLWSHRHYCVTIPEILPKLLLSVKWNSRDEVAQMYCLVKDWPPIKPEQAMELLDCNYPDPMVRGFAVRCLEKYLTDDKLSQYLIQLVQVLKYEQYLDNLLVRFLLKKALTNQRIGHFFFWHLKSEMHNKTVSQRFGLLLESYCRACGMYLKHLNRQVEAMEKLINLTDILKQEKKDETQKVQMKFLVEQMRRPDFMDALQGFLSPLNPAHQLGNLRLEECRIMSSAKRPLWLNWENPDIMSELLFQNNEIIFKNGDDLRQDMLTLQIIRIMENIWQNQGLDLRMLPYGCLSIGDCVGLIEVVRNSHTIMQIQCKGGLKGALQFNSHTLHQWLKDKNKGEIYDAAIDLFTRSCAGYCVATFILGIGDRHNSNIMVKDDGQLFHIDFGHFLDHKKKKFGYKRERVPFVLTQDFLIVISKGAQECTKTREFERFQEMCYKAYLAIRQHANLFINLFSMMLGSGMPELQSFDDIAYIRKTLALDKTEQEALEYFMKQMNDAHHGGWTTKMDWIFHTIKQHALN

Regarding `N#CCc1ccc(Nc2ncnc3ccc(-c4ccc5c(c4)OCCO5)cc23)cc1`, the 50% inhibitory concentration (IC50) in assay [1] and in assay [2] was over 10 µM throughout.
Turning to `N#CCc1ccc(Nc2ncnc3ccc(-c4ccc5c(c4)OCO5)cc23)cc1`, the half-maximal inhibitory concentration (IC50) in assay [1] and in assay [2] was over 10 µM throughout.
For the compound `CC(=O)c1ccc(-c2ccc3ncnc(Nc4ccc(CC#N)cc4)c3c2)cc1`, the IC50 in assay [1] and in assay [2] was over 10 µM in each case.
As for `N#CCc1ccc(Nc2ncnc3ccc(-c4ccncc4)cc23)cc1`, the IC50 in assay [1] and in assay [2] was over 10 µM throughout.
In the case of `C=Cc1ccc(-c2ccc3ncnc(Nc4ccc(CC#N)cc4)c3c2)cc1`, the IC50 in assay [3], in assay [1] and in assay [2] was over 10 µM throughout.
For `N#CCc1ccc(Nc2ncnc3ccc(-c4ccc5[nH]ccc5c4)cc23)cc1`, the IC50 in assay [1] and in assay [2] was over 10 µM in each case.
On to `N#CCc1ccc(Nc2ncnc3ccc(-c4cncc5ccccc45)cc23)cc1`, for which, in assay [2], the IC50 was over 20 µM.
`N#CCc1ccc(Nc2ncnc3ccc(-c4cccc([N+](=O)[O-])c4)cc23)cc1`: the IC50 in assay [1] and in assay [2] was over 10 µM in each case.

A word on the IC50: it is the concentration at which inhibition is half-maximal.
